Laboratory results reported in ChEMBL document CHEMBL4715738, “In Vitro Antibacterial Activity of Curcumin-Polymyxin B Combinations against Multidrug-Resistant Bacteria Associated with Traumatic Wound Infections” (J Nat Prod, 2016).
The source made the active and inactive calls.

Columns and labels:
Pseudomonas aeruginosa [1] = experiment: Synergistic antibacterial activity against Pseudomonas aeruginosa PA14 assessed as fractional inhibitory concentration index measured after 24 hrs in presence of curcumin by checkerboard assay; type: functional
Outline: (§1)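 FICI calculated from combination MICs; ≤0.5 taken as synergy and >0.5–4.0 as additive. Where an MIC was not reached, the dilution above the highest concentration tested was used in the calculation. Run in triplicate and reported as means.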

[2] = tested on: Stenotrophomonas maltophilia; experiment: Antibacterial activity against Stenotrophomonas maltophilia NCTC 10258 assessed as reduction in colony formation at MIC measured after 24 hrs by time kill assay; type: functional, organism-based
Outline: (§2)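 Time-kill in Mueller-Hinton 2 broth. Inoculum was a 1/1000 dilution of a 16 h overnight culture, about 10^6 CFU/mL, 10 mL per tube. Arms were each agent alone at ×1 MIC, or the combination at ×1 MIC plus ×0.5 MIC partner. Incubated at 37 °C with continuous agitation for 24 h. Samples taken at 0, 2, 4, 6 and 24 h, serially diluted and plated on IsoSensitest agar for CFU counts.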

Acinetobacter baumannii [3] = experiment: Antibacterial activity against Acinetobacter baumannii AB14 harboring OXA-23 clone 1 assessed as reduction in bacterial growth incubated for 24 hrs in presence of curcumin; type: functional
Enterococcus faecium [4] = experiment: Antibacterial activity against vancomycin-resistant Enterococcus faecium OEF42 assessed as reduction in bacterial growth incubated for 24 hrs in presence of curcumin; type: functional
Enterococcus faecalis [5] = experiment: Synergistic antibacterial activity against […] Enterococcus faecalis ATCC 29212 assessed as fractional inhibitory concentration index measured after 24 hrs in presence of curcumin by checkerboard assay; type: functional
Outline: (§3)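 FICI was derived from checkerboard MICs. Synergy was defined as FICI ≤ 0.5 and additive as FICI > 0.5−4.0. Where an MIC was not reached, the dilution above the maximum dose was used in the FICI calculation. Experiments were run in triplicate and reported as means.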

Acinetobacter baumannii [6] = experiment: Synergistic antibacterial activity against Acinetobacter baumannii AB14 harboring OXA-23 clone 1 assessed as fractional inhibitory concentration index measured after 24 hrs in presence of curcumin by checkerboard assay; type: functional; outline: as §3
Streptococcus pyogenes [7] = experiment: Synergistic antibacterial activity against Streptococcus pyogenes SPY3 assessed as fractional inhibitory concentration index measured after 24 hrs in presence of curcumin by checkerboard assay
Streptococcus pyogenes [8] = experiment: Synergistic antibacterial activity against Streptococcus pyogenes SPY2 assessed as fractional inhibitory concentration index measured after 24 hrs in presence of curcumin by checkerboard assay; type: functional; outline: as §1
Escherichia coli [9] = experiment: Antibacterial activity against Escherichia coli NCTC 12241 assessed as reduction in bacterial growth incubated for 24 hrs in presence of curcumin; type: functional
Pseudomonas aeruginosa [10] = experiment: Synergistic antibacterial activity against Pseudomonas aeruginosa PA30 harboring VIM-2 assessed as fractional inhibitory concentration index measured after 24 hrs in presence of curcumin by checkerboard assay; type: functional; outline: as §3
Enterococcus faecalis [11] = experiment: Antibacterial activity against […] Enterococcus faecalis ATCC 29212 assessed as reduction in bacterial growth incubated for 24 hrs in presence of curcumin; type: functional
Enterococcus faecium [12] = experiment: Antibacterial activity against vancomycin-resistant Enterococcus faecium OEF42 assessed as reduction in bacterial growth incubated for 24 hrs in presence of polymyxin B; type: functional
Escherichia coli [13] = experiment: Potentiation of polymyxin B-induced antibacterial activity against Escherichia coli EC204 harboring NDM-1 assessed as fold reduction in polymyxin B MIC measured after 24 hrs in presence of polymyxin B by checkerboard assay; type: functional
Staphylococcus aureus [14] = experiment: Antibacterial activity against methicillin-resistant Staphylococcus aureus NCTC 12493 assessed as reduction in bacterial colony formation at 0.5 fold MIC measured after 24 hrs by time kill assay; type: functional, organism-based
Acinetobacter baumannii [15] = experiment: Antibacterial activity against Acinetobacter baumannii AB14 harboring OXA-23 clone 1 assessed as reduction in bacterial growth incubated for 24 hrs in presence of polymyxin B; type: functional
Staphylococcus aureus [16] = experiment: Antibacterial activity against vancomycin-intermediate resistant Staphylococcus aureus Mu50 assessed as reduction in bacterial growth incubated for 24 hrs in presence of polymyxin B; type: functional
Pseudomonas aeruginosa [17] = experiment: Potentiation of polymyxin B-induced antibacterial activity against Pseudomonas aeruginosa PAO1 assessed as fold reduction in polymyxin B MIC measured after 24 hrs in presence of polymyxin B by checkerboard assay; type: functional
Acinetobacter baumannii [18] = experiment: Antibacterial activity against Acinetobacter baumannii ATCC 19606 assessed as reduction in bacterial colony formation at 0.5 fold MIC measured after 24 hrs by time kill assay; type: functional, organism-based; conditions: ATCC 19606 = CIP 70.34 = JCM 6841; outline: as §2
Pseudomonas aeruginosa [19] = experiment: Antibacterial activity against Pseudomonas aeruginosa ATCC 27853 assessed as reduction in bacterial growth incubated for 24 hrs in presence of polymyxin B; type: functional
Acinetobacter baumannii [20] = experiment: Bactericidal activity against Acinetobacter baumannii NCTC 19606 assessed as log reduction in colony forming units at 0.5 fold MIC measured after 24 hrs in presence of polymyxin B at MIC by time kill assay; type: functional; outline: as §2
[21] = tested on: Stenotrophomonas maltophilia; experiment: Potentiation of polymyxin B-induced antibacterial activity against Stenotrophomonas maltophilia SMS01 assessed as fold reduction in polymyxin B MIC measured after 24 hrs in presence of polymyxin B by checkerboard assay; type: functional
Staphylococcus aureus [22] = experiment: Potentiation of polymyxin B-induced antibacterial activity against Staphylococcus aureus ATCC 25923 assessed as fold reduction in polymyxin B MIC measured after 24 hrs in presence of polymyxin B by checkerboard assay; type: functional
[23] = tested on: Stenotrophomonas maltophilia; experiment: Antibacterial activity against Stenotrophomonas maltophilia SMS01 assessed as reduction in bacterial growth incubated for 24 hrs in presence of polymyxin B; type: functional
Pseudomonas aeruginosa [24] = experiment: Bactericidal activity against Pseudomonas aeruginosa ATCC 27853 assessed as log reduction in colony forming units at 0.5 fold MIC measured after 24 hrs in presence of polymyxin B at MIC by time kill assay; type: functional; outline: as §2
Streptococcus pyogenes [25] = experiment: Antibacterial activity against Streptococcus pyogenes SPY1 assessed as reduction in bacterial growth incubated for 24 hrs in presence of polymyxin B; type: functional

Question: How did the “fractional inhibitory concentration index (FICI)” value (Pseudomonas aeruginosa [1]) turn out when `CC[C@H](C)CCCCC(=O)N[C@@H](CCN)C(=O)N[C@H](C(=O)N[C@@H](CCN)C(=O)N[C@H]1CCNC(=O)[C@H]([C@@H](C)O)NC(=O)[C@H](CCN)NC(=O)[C@H](CCN)NC(=O)[C@H](CC(C)C)NC(=O)[C@@H](Cc2ccccc2)NC(=O)[C@H](CCN)NC1=O)[C@@H](C)O.O=S(=O)(O)O` was run?
Answer: Its value is 0.023.

Question: And the Activity [2]?
Answer: The Activity was “inactive”.

Question: What about the MIC (Acinetobacter baumannii [3]) of the same molecule?
Answer: The MIC was 0.024 µM.

Question: What about the MIC (Enterococcus faecium [4]) of the same molecule?
Answer: The MIC was 3.1 µM.

Question: And the “fractional inhibitory concentration index (FICI)” value (Enterococcus faecalis [5])?
Answer: Its value is 0.251.

Question: And the “fractional inhibitory concentration index (FICI)” value (Acinetobacter baumannii [6])?
Answer: The value was 0.375.

Question: And the “fractional inhibitory concentration index (FICI)” value (Streptococcus pyogenes [7])?
Answer: The value was 0.5.

Question: And the “fractional inhibitory concentration index (FICI)” value (Streptococcus pyogenes [8])?
Answer: Its value is 0.188.

Question: What about the MIC (Escherichia coli [9]) of the same molecule?
Answer: Its MIC is 0.024 µM.

Question: What about the “fractional inhibitory concentration index (FICI)” value (Pseudomonas aeruginosa [10]) of the same molecule?
Answer: Its value is 0.563.

Question: And the MIC (Enterococcus faecalis [11])?
Answer: The MIC was 0.096 µM.

Question: For `COc1cc(/C=C/C(=O)CC(=O)/C=C/c2ccc(O)c(OC)c2)ccc1O` [CURCUMIN], which MIC (Enterococcus faecium [12]) is on record?
Answer: Its MIC is 22 µM.

Question: What about the “fold change (FC)” value (Escherichia coli [13]) of the same molecule?
Answer: Its value is 3.

Question: And the Activity (Staphylococcus aureus [14])?
Answer: Its Activity is “inactive”.

Question: What about the MIC (Acinetobacter baumannii [15]) of the same molecule?
Answer: The MIC was 174 µM.

Question: And the MIC (Staphylococcus aureus [16])?
Answer: The MIC was 43 µM.

Question: And the “fold change (FC)” value (Pseudomonas aeruginosa [17])?
Answer: Its value is 3.

Question: What about the Activity (Acinetobacter baumannii [18]) of the same molecule?
Answer: Its Activity is “inactive”.

Question: What about the MIC (Pseudomonas aeruginosa [19]) of the same molecule?
Answer: Its MIC is 174 µM.

Question: What about the Activity (Acinetobacter baumannii [20]) of the same molecule?
Answer: Its Activity is greater than 3 log10CFU/ml.

Question: What about the “fold change (FC)” value [21] of the same molecule?
Answer: Its value is 3.

Question: What about the “fold change (FC)” value (Staphylococcus aureus [22]) of the same molecule?
Answer: Its value is 3.

Question: And the MIC [23]?
Answer: The MIC was 22 µM.

Question: What about the Activity (Pseudomonas aeruginosa [24]) of the same molecule?
Answer: Its Activity is greater than 3 log10CFU/ml.

Question: What about the MIC (Streptococcus pyogenes [25]) of the same molecule?
Answer: The MIC was 43 µM.
